This note sets out measurements from ChEMBL document CHEMBL4513216, “Probing the Open Global Health Chemical Diversity Library for Multistage-Active Starting Points for Next-Generation Antimalarials” (ACS Infect Dis, 2020).

This series can be described thus: Toxicity liver stage against HepG2, at 10uM. The class given is cell-based. The arrangement: test concentration 10 uM, cell line HepG2-A16-CD81EGFP. As to conditions: human, HepG2-A16-CD81EGFP cells; read-out: INHIBITION
In short, it runs like this: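 Uninfected HepG2-A16-CD81EGFP cells, 3 × 10^3 per well, 1536-well, plated on prespotted compound at 10 μM final, parasite-free screening media added to match infected plates; puromycin 10 μM positive, DMSO 0.5% negative; run in parallel with 48 h PbLuc assay at 37 °C, 5% CO2; viability by CellTiter-Glo luminescence, normalized to controls.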
Consider `CC(C)CCN1CC[C@H](c2nnc(Cc3c[nH]c4ccccc34)o2)C1`, for which the cytotoxicity at 10 µM was determined as 0.167%.

`O=C(NC1CCS(=O)(=O)C1)c1cn(C2CC2)c(=O)c2ccccc12` (configuration not stated): the cytotoxicity at 10 µM was -5.65%.

`Cc1cncc(Oc2ccc(CO)cc2)n1`: the cytotoxicity at 10 µM is 5.81%.

With `O=S(=O)(c1ccccc1)N1C[C@@H]2COC[C@]2(COCC2CC2)C1`, the cytotoxicity at 10 µM was 10.2%.

As to `CC(C)CNC(=O)N1CCOC2(CCNCC2)C1`, the cytotoxicity at 10 µM was 9.28%.

For the compound `CS(=O)(=O)NCC1OCCc2cn(CC3CC3)nc21` (configuration not stated), the cytotoxicity at 10 µM was 8.19%.

Consider `c1ccc(CN2CCOC3(CCCN(c4nccs4)C3)C2)cc1` (configuration not stated), for which the cytotoxicity at 10 µM was determined as 13.7%.

`Cc1c(C)n(Cc2ccncc2)c2nc3c(c(N)c12)CCCC3`: the cytotoxicity at 10 µM came out at 1.4%.

Take `CSc1cccc(NC(C)C(=O)Nc2nccs2)c1` (configuration not stated): the cytotoxicity at 10 µM turned out to be 3.05%.

As for `CCc1cc(=O)n(CC(=O)N2CCCCC2)c(-c2cccc(F)c2)n1`, the cytotoxicity at 10 µM was found to be 11.4%.

As for `Cn1cc(-c2cc(-c3cnn(C)c3)n(CC(=O)NC3CC3)n2)cn1`, the cytotoxicity at 10 µM was determined as 2.94%.

In the case of `CCn1ccc(-c2cc(C(=O)O)n3ncc(Cl)c3n2)n1`, the cytotoxicity at 10 µM was -3.05%.

For `CN1C(=O)CC[C@@H]2N(C(=O)CCc3cccnc3)CCCC[C@@]21C`, the cytotoxicity at 10 µM came to 3.82%.

As to `CCOc1ccc(CN2CCC(c3nc(C)cc(C)n3)C2)cc1CO` (configuration not stated), the cytotoxicity at 10 µM turned out to be 2.75%.

For the compound `Cc1ccc(CN2CCc3c(nc4cc(C5CC5)nn4c3O)C2)s1`, the cytotoxicity at 10 µM is -3.69%.

For the compound `CS(=O)(=O)N1CCCC(c2cncc(Nc3ccccn3)n2)C1` (configuration not stated), the cytotoxicity at 10 µM worked out at 0.609%.

For `CC(=O)N1CCCC(Cc2cncc(Br)c2)C1` (configuration not stated), the cytotoxicity at 10 µM was -9.02%.

`C[C@]1(O)CCN(Cc2cccnc2)C[C@@H]1Oc1cccc(F)c1`: the cytotoxicity at 10 µM is -8.22%.

Regarding `CCCC(=O)N1CCc2nc3cc(OC)c(OC)cc3c(=O)n2CC1`, the cytotoxicity at 10 µM is -13.2%.

`O=C(NC1CCCCC1)N1CCn2c(nnc2C2CCCN2)C1` (configuration not stated): the cytotoxicity at 10 µM is 0.336%.

Take `O=C1CC2(CCN(C(=O)c3ccccc3)C2)Nc2ccccc2N1` (configuration not stated): the cytotoxicity at 10 µM turned out to be 9.98%.

Regarding `CN1Cc2ccccc2NC(=O)C12CCNC2` (configuration not stated), the cytotoxicity at 10 µM amounted to 6.75%.

Regarding `CCN(CC)C(=O)CSc1ncc[nH]1`, the cytotoxicity at 10 µM was -9.94%.

For `Cc1ccc(-c2nc(CC(=O)NCC3CCCOC3)cs2)o1` (configuration not stated), the cytotoxicity at 10 µM was -48%.

Turning to `O=C(NCC1SCCc2ccccc21)c1cscn1` (configuration not stated), the cytotoxicity at 10 µM was -1.88%.

As for `Cc1nc(CC(=O)N2c3ccccc3OCC2C)cs1` (configuration not stated), the cytotoxicity at 10 µM is -6.53%.

As to `CC(=O)Nc1ccc(CNCC(O)c2ccc(C)cc2)cc1` (configuration not stated), the cytotoxicity at 10 µM is -0.684%.

As for `Cc1cnn(C2CN(c3nc(-c4ccncc4)nc4c3CCC4)C2)c1`, the cytotoxicity at 10 µM is -46%.

Take `Cn1cc(C(=O)NCc2ccc(OC3CCCCC3)nc2)ccc1=O`: the cytotoxicity at 10 µM amounted to 28.8%.

Turning to `NC(=O)c1ccc(NC(=O)N2CCN(c3cccs3)CC2)c(F)c1`, the cytotoxicity at 10 µM is 1.97%.

For the compound `COCCOc1ncccc1CNC(=O)N1CCCCCC1`, the cytotoxicity at 10 µM was -36%.

As for `CN(C)CCN(Cc1cccnc1)C(=O)c1ccn(-c2ccccc2)n1`, the cytotoxicity at 10 µM was determined as 2.41%.

For `Cc1csc(CNC(=O)NCC(C)Cn2nc(C)cc2C)n1` (configuration not stated), the cytotoxicity at 10 µM was 3.26%.

Regarding `O=C(c1sccc1C1CC1)N1CCN(c2cnccn2)CC1`, the cytotoxicity at 10 µM is -2.92%.

For `CN(C)C(=O)Cn1cc(C#N)c(=O)c2cc(Br)ccc21`, the cytotoxicity at 10 µM was found to be 15.7%.

For `CCc1nc2n(n1)CCCC2Nc1nc(C2CC2)ns1` (configuration not stated), the cytotoxicity at 10 µM was found to be 3.03%.

With `Cc1ccc(N2CCCC(N(C)Cc3noc(C4CC4)n3)C2)nn1` (configuration not stated), the cytotoxicity at 10 µM is 1.6%.

As for `CSC(C)(C)CNC(=O)NC1CCN(CC2CC2)C1` (configuration not stated), the cytotoxicity at 10 µM amounted to 0.811%.

As for `COCc1ccc(C(=O)N(CCC#N)Cc2ccccn2)cc1`, the cytotoxicity at 10 µM amounted to 14%.

`Cc1cc(C)c2c(c1)C(NCc1nnc3n1CCC3)CCCO2` (configuration not stated): the cytotoxicity at 10 µM was -0.117%.

As for `O=C(c1cccnc1-n1cncn1)N1CCN(C2CCCC2)CC1`, the cytotoxicity at 10 µM was determined as 8.7%.

In the case of `CC(C)OCCOCc1cccc(NC(=O)NCC(=O)N(C)C)c1`, the cytotoxicity at 10 µM is -5.53%.

On to `COC(C)c1noc(CN2CCCNCC2)n1` (configuration not stated), for which the cytotoxicity at 10 µM amounted to 5.6%.

Regarding `Cc1ccc(C2CCCN2S(=O)(=O)N(C)Cc2cnn(C)c2)o1` (configuration not stated), the cytotoxicity at 10 µM worked out at 15.8%.

As to `CC(C)CN1C(=O)C2(CCCC2)NC1c1c[nH]nc1-c1cccnc1` (configuration not stated), the cytotoxicity at 10 µM stood at 7.76%.

Take `CCc1nnnn1Cc1csc(N(C)C(C)=O)n1`: the cytotoxicity at 10 µM turned out to be 0.63%.

`COc1cccc2c1N(C(=O)c1ccc(C)nc1)CCC2`: the cytotoxicity at 10 µM turned out to be 1.36%.

For the compound `O=C(c1ncncc1Cl)N1CCN(c2ccc(Cl)cc2)CC1`, the cytotoxicity at 10 µM is -2.72%.

For `CCn1c(CN(C)CC(F)(F)F)nc2c(F)cccc21`, the cytotoxicity at 10 µM is -5.35%.

As to `Cc1nn(C)cc1C(=O)Nc1cccc(CN2CCC(CO)CC2)c1`, the cytotoxicity at 10 µM is -10.2%.

As for `CC(C)c1nc(CN(C)C(=O)Cn2nc3ccccc3n2)no1`, the cytotoxicity at 10 µM is 10.2%.

Turning to `CCn1ncnc1CN1CCOC(Cc2cccc3ccccc23)C1` (configuration not stated), the cytotoxicity at 10 µM stood at 2.53%.

For `CC(=O)N1CC2(CCN(c3ccc4ccccc4n3)CC2)CC1C(=O)O` (configuration not stated), the cytotoxicity at 10 µM was 5.33%.

For the compound `COc1ccc2c(c1)C(C(=O)N(C)CCc1scnc1C)CC(=O)N2` (configuration not stated), the cytotoxicity at 10 µM was -42.3%.

Consider `CCC[C@H]1CN(S(=O)(=O)c2cc(C)ccc2F)C[C@@H]1N`, for which the cytotoxicity at 10 µM was found to be 2.33%.

With `CCc1c(C)nn(CCNC(=O)c2cnn[nH]2)c1C`, the cytotoxicity at 10 µM was -5.28%.

For the compound `Cc1nn(C)c(C)c1NC(=O)c1cccc(CN2CCS(=O)(=O)CC2)c1`, the cytotoxicity at 10 µM was -15.8%.

Turning to `Cc1ccccc1C(=O)NC[C@@H]1CCN(C(=O)CN2CCCC2)C[C@H]1O`, the cytotoxicity at 10 µM was -39.8%.

Take `O=c1cnc2ccccc2n1CCCn1cccn1`: the cytotoxicity at 10 µM is -26.4%.

Take `COc1ccc(CCC(C)Nc2cccc(SC)c2)cc1` (configuration not stated): the cytotoxicity at 10 µM was -1.11%.

As to `CCc1c(C)nn(CCN2CC3(CCOC3)CCC2=O)c1C` (configuration not stated), the cytotoxicity at 10 µM came out at 1.94%.

In the case of `O=C(Nc1ccc(-n2cccn2)cc1)N1C[C@H](O)[C@@H](N2CCOCC2)C1`, the cytotoxicity at 10 µM was -45.9%.

As to `CC(C)(C)c1ccc(-c2n[nH]c3c2CN(CC2CCOC2)CC3)cc1` (configuration not stated), the cytotoxicity at 10 µM was -40.1%.

On to `OC1(c2cn(CC3CCN(C4CCSC4)CC3)nn2)CCCC1` (configuration not stated), for which the cytotoxicity at 10 µM turned out to be 0.445%.

`CCc1cnc(N)nc1NCc1ccc(OC)c(OC)c1`: the cytotoxicity at 10 µM came out at 3.48%.

Turning to `CC(C)(C)N1CC(C(=O)N2CCN(CCc3ccccc3)CC2)CC1=O` (configuration not stated), the cytotoxicity at 10 µM came to 23.4%.

For `Cc1nnc(SCc2ccccn2)s1`, the cytotoxicity at 10 µM was -9.13%.

With `Cc1cc(C)n(CNc2nonc2C(N)=O)n1`, the cytotoxicity at 10 µM was -13%.

Consider `Clc1ccccc1-c1nc(CNC2CCc3ncnn3C2)co1` (configuration not stated), for which the cytotoxicity at 10 µM is -7.6%.

Regarding `COc1ccc(C(O)CNC(=O)NCCc2csc(C)n2)cc1` (configuration not stated), the cytotoxicity at 10 µM is -6.16%.

On to `O=C(C1CCCN1Cc1nc(-c2ccco2)no1)N1CCSCC1` (configuration not stated), for which the cytotoxicity at 10 µM was -5.8%.

For `CCOc1ccccc1N1CCN(C(=O)c2cc[nH]n2)CC1`, the cytotoxicity at 10 µM was -11%.

For `Cn1cc(C2CCCN2C(=O)COCCOc2ccccc2)cn1` (configuration not stated), the cytotoxicity at 10 µM was -16.3%.

As to `Cc1cnn(CC2CN(c3nc4ccccc4o3)CCO2)c1` (configuration not stated), the cytotoxicity at 10 µM is -16.5%.

Regarding `CCc1noc(C(C)N2CCC(N3CCCCC3)CC2)n1` (configuration not stated), the cytotoxicity at 10 µM is -4.8%.

As to `NC(=O)C1CCCN(c2ccc(CNC(=O)c3csnn3)cc2)C1` (configuration not stated), the cytotoxicity at 10 µM was -2.18%.

With `COC(=O)C(c1cc(F)ccc1F)N(C)C(=O)c1cnc(C)cn1` (configuration not stated), the cytotoxicity at 10 µM is 0.111%.

In the case of `Cc1nc(C)n(CC2CCCN(CCCc3ccccc3)C2)n1` (configuration not stated), the cytotoxicity at 10 µM was -6.02%.

Consider `Nc1cc2c(nn1)CCN(C(=O)c1cccc3c1OCCO3)C2`, for which the cytotoxicity at 10 µM was -8.72%.

In the case of `O=C(NCCn1ccnc1)c1ccn(-c2cccc(F)c2)n1`, the cytotoxicity at 10 µM was -5.28%.

On to `CCN(CC1CCOC1)C(=O)Nc1ccc(N2CCCC2)nc1` (configuration not stated), for which the cytotoxicity at 10 µM is -7.1%.

As to `Cc1cnn(C2CCCN(C(=O)c3cn4cccnc4n3)C2)c1` (configuration not stated), the cytotoxicity at 10 µM was -11.4%.

Turning to `COCCOc1cccc(C(=O)N2CCCC(n3ccnc3C)C2)c1` (configuration not stated), the cytotoxicity at 10 µM is -12%.

Regarding `COc1c(C2CCCN2C(=O)c2c[nH]c3ncccc23)c(C)nn1C` (configuration not stated), the cytotoxicity at 10 µM is -6.49%.

Turning to `COc1ccccc1OCC(=O)NS(=O)(=O)c1ccccc1Br`, the cytotoxicity at 10 µM was -9.8%.

With `Cc1cc(C[C@@H]2CCC[C@H]2NCc2ccccc2C)on1`, the cytotoxicity at 10 µM is -5.28%.

Take `Fc1cnc(N2C[C@@H](OCC3CCOCC3)[C@H]3OCCC[C@H]32)nc1`: the cytotoxicity at 10 µM turned out to be 10.5%.

As for `Cn1cc(CN2C[C@H]3CCN(C(=O)c4cscn4)C[C@H]3C2)cn1`, the cytotoxicity at 10 µM is 4.12%.

As for `O=C(c1ccco1)N1C[C@H]2CCCN(Cc3ccoc3)[C@H]2C1`, the cytotoxicity at 10 µM is 0.276%.

Turning to `CC(C)Oc1cccc(CNC(Cc2ccsc2)c2nccs2)c1` (configuration not stated), the cytotoxicity at 10 µM is 0.732%.

As to `O=C(NCC1CC1)[C@@H]1CCO[C@@H]2CCN(c3ncccn3)C[C@@H]21`, the cytotoxicity at 10 µM was 7.64%.

For `COc1ncc(C2(O)CCN(Cc3cccc(F)c3F)CC2)c(OC)n1`, the cytotoxicity at 10 µM is -8.33%.

For the compound `O=C(c1ccc(F)cc1)N1CCN2C[C@H](Oc3cccnc3)C[C@H]2C1`, the cytotoxicity at 10 µM is 3.77%.

In the case of `COc1cc(CNCC(O)c2cccc(F)c2)cc2c1OCO2` (configuration not stated), the cytotoxicity at 10 µM is -6.31%.

As for `CC(C)CC(=O)N1C[C@@H]2CCN(c3ncccn3)C[C@@H]2C1`, the cytotoxicity at 10 µM was -1.63%.

For the compound `CN(Cc1ccco1)[C@@H]1CN(Cc2nccs2)C[C@@H]2CCCO[C@@H]21`, the cytotoxicity at 10 µM is 6.07%.

In the case of `Cc1ccc(N2CCO[C@H]3CN(CC4CC4)C[C@H]32)nn1`, the cytotoxicity at 10 µM was -7.93%.
